From ChEMBL document CHEMBL1687928, “Discovery, optimization, and pharmacological characterization of novel heteroaroylphenylureas antagonists of C-C chemokine ligand 2 function” (J Med Chem, 2011) come the findings set out here.

In brackets after ≈: the same amount, converted by molar mass. Activity calls are given as the source filed them. No cut-off for these calls is given here.

Data set [1] is described as follows: Aqueous solubility of the compound at pH 1.2. Format: physicochemical.
Data set [2] has as its target T1, C5a anaphylatoxin chemotactic receptor 1 (Homo sapiens) (UniProt P21730).
T1 sequence (whole entry): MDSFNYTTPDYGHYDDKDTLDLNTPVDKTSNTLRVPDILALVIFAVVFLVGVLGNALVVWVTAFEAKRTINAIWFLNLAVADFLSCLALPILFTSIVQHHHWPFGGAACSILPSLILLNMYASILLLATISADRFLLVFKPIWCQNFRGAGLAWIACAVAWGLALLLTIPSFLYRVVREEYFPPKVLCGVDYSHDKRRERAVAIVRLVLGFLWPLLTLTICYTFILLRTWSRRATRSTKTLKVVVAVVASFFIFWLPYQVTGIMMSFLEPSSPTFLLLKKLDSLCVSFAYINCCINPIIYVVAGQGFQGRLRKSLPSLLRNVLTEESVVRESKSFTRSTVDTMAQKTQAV
Type of data set: cell-based. Conditions: CHO.

The target in data set [3] is C-C chemokine receptor type 2 (Homo sapiens) (UniProt P41597). Format: cell-based. Conditions: HEK293.
For data set [4] the target is unchanged. Type of data set: cell-based. Conditions: THP-1.
The subject of data set [5] is THP-1. As to the kind of experiment: Cytotoxicity against human THP1 cells. Format: cell-based.
Data set [6] can be described thus: Aqueous solubility of the compound at pH 7.4. Format: physicochemical.
The target in data set [7] is T2, C-X-C chemokine receptor type 1 (Homo sapiens) (UniProt P25024).
T2 sequence (whole entry): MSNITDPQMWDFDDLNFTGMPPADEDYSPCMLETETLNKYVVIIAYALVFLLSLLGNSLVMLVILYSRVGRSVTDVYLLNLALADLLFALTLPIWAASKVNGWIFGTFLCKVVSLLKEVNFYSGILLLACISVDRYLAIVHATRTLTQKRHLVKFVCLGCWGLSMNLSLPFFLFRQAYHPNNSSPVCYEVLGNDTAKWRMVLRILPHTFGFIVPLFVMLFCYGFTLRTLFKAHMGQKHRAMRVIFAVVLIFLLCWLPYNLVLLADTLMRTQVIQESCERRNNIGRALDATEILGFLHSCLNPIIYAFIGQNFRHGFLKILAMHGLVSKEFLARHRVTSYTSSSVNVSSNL
Format: cell-based. Conditions: neutrophils.

The target of data set [8] is T3, C-X-C chemokine receptor type 2 (Homo sapiens) (UniProt P25025).
T3 sequence (whole entry): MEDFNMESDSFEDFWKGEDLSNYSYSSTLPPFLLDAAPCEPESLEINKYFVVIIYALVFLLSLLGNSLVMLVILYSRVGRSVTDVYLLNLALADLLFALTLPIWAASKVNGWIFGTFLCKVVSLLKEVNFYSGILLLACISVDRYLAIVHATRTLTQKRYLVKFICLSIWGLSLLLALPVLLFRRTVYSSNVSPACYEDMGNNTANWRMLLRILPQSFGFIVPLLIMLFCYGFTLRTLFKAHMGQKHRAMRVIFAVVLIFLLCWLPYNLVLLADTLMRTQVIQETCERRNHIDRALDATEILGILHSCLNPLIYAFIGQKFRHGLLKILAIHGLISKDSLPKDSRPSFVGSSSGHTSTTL
Type of data set: cell-based. Conditions: neutrophils.

The target in data set [9] is C-C chemokine receptor type 2 (Homo sapiens) (UniProt P41597). Put plainly: Antagonist activity at CCR2 in human THP1 cells assessed as inhibition of CCL2-induced calcium flux. Format: functional, cell-based. Conditions: THP-1. The method in brief: (§1)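 THP-1 cells in serum-free RPMI 1640 were loaded with 3 μM Fluo-3AM plus 0.1% F127 for 30 min at 37 °C. After washing, cells were resuspended at 5 × 10^6 cells/mL and kept at room temperature. They were pretreated 30 min with compound or DMSO, then stimulated with 100 ng/mL hCCL2. Fluorescence was read by flow cytometry at baseline for 15 s, then from 20 to 120 s. Inhibition is given as % of DMSO control.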

Data set [10] has the same target. As to the kind of experiment: Antagonist activity at CCR2 in human THP1 cells assessed as inhibition of CCL2-induced calcium flux at 50 uM. Format: functional, cell-based. The conditions noted are these: THP-1. The method in brief:
as §1
(In general: A change in cytosolic calcium serves as a functional read-out for many receptors and channels.)

Sequence of C-C chemokine receptor type 2 (Homo sapiens) (P41597 whole entry, looked up): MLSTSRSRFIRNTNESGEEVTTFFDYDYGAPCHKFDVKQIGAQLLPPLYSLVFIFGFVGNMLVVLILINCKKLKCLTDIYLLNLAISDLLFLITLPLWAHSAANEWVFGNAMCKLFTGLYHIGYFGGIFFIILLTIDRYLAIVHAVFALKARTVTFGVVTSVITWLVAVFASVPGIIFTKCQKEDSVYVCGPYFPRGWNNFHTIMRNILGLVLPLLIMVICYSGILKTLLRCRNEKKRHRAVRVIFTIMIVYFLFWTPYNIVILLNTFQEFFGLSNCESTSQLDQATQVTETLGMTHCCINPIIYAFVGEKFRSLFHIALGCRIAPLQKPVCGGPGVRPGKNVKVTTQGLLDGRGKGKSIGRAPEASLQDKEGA

As a reminder, the solubility is the concentration that dissolves in the medium under given conditions. The low end stands for little dissolved substance, the high end for much dissolved substance. One may read the CC50 as the concentration at which the toxic effect on the cells reaches its halfway point. Read a low CC50 as greater toxicity to the cells. As to `Cc1nn(C)c2ncc(C(=O)NC(=O)Nc3ccc(F)c(C(F)(F)F)c3)cc12`, the values for the solubility in data set [1] and in data set [6] were 3.9 µg/mL (≈ 9.87 µM) and 5 µg/mL (≈ 12.6 µM), respectively. For the same compound, the result in data set [2], in data set [3], in data set [4], in data set [7] and in data set [8] was inactive. The same compound yielded a CC50 in [5] greater than 50 µM.

Turning to `O=C(NC(=O)c1ccc2c(c1)OCO2)Nc1ccc(O)c(Cl)c1`, in [9], the Activity entry was “Dose-dependent effect”. Besides, the outcome in data set [3] and in data set [4] was inactive. For the same compound, the CC50 in data set [5] was greater than 50 µM. For the same compound, in [10], the outcome was Active.
